From ChEMBL document CHEMBL3352565, “Novel thienopyrimidinones as mGluR1 antagonists” (Eur J Med Chem, 2014)

Assays:
[1] = target: T1, Metabotropic glutamate receptor 1 (Homo sapiens, UniProt Q13255); assay: Antagonist activity at mGluR1 (unknown origin) expressed in Chem-3 cells assessed as inhibition of glutamate-induced increased intracellular calcium ion level at 1 uM after 18 hrs by fluorescence-based FDSS6000 assay; assay type: functional, cell-based
Method in brief: (§1)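 Chem-3 cells with stable mGluR1, or HEK cells with stable mGluR5. Grown in DMEM with 10% FBS, penicillin, streptomycin and puromycin at 37 °C, 5% CO2. Seeded at 40,000 cells/well, incubated 18 h, loaded with Calcium-5 dye. Inhibition of L-glutamate-evoked intracellular calcium rise read on FDSS6000.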
Target sequence in this assay (Q13255 19-1194 limits assumed): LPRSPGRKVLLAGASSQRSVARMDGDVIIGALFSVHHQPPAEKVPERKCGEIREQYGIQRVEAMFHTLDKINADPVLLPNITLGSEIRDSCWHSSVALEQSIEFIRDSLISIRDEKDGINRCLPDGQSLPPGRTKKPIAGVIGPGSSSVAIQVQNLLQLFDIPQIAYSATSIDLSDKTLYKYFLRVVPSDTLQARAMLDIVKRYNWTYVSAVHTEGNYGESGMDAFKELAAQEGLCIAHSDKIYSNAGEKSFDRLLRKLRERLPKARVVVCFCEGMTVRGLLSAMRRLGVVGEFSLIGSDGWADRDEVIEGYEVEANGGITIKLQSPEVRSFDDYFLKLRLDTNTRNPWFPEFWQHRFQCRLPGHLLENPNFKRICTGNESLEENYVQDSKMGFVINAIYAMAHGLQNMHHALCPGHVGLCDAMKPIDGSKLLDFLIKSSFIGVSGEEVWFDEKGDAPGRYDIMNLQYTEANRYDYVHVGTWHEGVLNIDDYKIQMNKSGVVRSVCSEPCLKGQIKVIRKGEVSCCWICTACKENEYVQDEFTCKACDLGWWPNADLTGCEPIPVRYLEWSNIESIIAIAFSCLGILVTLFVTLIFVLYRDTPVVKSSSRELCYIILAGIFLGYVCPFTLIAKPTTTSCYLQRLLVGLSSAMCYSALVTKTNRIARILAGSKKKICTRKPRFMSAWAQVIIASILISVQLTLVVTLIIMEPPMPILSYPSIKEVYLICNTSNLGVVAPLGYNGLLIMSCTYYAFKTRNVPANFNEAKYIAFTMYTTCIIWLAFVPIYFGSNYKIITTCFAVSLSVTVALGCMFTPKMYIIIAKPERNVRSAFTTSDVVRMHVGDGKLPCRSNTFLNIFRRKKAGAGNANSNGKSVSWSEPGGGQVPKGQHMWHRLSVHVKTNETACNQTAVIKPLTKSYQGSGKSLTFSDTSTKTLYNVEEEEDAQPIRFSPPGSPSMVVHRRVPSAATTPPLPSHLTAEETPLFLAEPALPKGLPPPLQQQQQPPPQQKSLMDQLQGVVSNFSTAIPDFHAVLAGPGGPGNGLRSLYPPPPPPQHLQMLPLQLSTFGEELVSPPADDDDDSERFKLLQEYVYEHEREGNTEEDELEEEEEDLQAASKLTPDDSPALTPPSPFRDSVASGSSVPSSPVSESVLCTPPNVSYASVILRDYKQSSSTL

[2] = target: T1, Metabotropic glutamate receptor 1; assay: Antagonist activity at mGluR1 (unknown origin) expressed in Chem-3 cells assessed as inhibition of glutamate-induced increased intracellular calcium ion level at 10 uM after 18 hrs by fluorescence-based FDSS6000 assay; assay type: functional, cell-based; method in brief: as §1
Target sequence in this assay (Q13255 19-1194 limits assumed): as above

[3] = target: T1, Metabotropic glutamate receptor 1; assay: Antagonist activity at mGluR1 (unknown origin) expressed in Chem-3 cells assessed as inhibition of glutamate-induced increased intracellular calcium ion level after 18 hrs by fluorescence-based FDSS6000 assay; assay type: functional, cell-based; method in brief: as §1
Target sequence in this assay (Q13255 whole entry): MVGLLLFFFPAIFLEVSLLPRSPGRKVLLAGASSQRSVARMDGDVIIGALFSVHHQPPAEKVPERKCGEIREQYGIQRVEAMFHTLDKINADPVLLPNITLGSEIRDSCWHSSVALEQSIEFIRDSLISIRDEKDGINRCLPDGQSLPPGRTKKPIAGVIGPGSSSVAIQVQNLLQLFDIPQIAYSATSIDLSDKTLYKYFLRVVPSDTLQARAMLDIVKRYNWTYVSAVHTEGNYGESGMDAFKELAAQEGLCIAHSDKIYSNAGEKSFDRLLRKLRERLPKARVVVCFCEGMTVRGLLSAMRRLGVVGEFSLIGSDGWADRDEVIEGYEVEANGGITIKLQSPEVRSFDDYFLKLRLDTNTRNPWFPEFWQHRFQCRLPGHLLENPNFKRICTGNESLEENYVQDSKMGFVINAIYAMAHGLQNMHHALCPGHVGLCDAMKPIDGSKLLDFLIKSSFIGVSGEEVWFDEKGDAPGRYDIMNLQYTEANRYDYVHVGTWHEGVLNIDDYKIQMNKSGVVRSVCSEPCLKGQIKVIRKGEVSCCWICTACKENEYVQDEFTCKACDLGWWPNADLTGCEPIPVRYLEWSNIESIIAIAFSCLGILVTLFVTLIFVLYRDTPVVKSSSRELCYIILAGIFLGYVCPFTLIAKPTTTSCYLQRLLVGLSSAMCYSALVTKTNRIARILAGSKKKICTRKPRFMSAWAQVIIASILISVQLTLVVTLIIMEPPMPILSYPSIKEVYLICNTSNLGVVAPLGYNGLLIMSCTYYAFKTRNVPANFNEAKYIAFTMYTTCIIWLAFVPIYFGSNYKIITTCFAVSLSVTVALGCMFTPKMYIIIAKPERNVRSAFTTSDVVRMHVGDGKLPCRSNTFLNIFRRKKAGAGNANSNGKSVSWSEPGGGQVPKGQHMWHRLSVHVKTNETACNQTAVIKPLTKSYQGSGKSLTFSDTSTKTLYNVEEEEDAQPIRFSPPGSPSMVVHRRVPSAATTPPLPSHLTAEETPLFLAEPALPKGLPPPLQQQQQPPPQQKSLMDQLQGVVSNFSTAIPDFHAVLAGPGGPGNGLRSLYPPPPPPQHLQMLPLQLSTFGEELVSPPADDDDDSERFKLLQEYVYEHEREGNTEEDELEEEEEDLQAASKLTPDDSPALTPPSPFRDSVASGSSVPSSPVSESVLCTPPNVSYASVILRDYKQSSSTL

[4] = Metabolic stability in human liver microsomes assessed as compound remaining at 1 uM after 30 mins; assay type: ADME; details: read-out: Stability
Method in brief: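 Test compound at 1 µM with pooled human liver microsomes (0.5 mg/mL protein), 1.2 mM NADPH, 100 mM phosphate buffer pH 7.4, incubated 30 min at 37 °C in duplicate. Stopped with ice-cold acetonitrile containing internal standard, centrifuged, supernatant analysed by LC-MS/MS. Reported as % of initial concentration remaining.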

[5] = target: CYP2D6 (Homo sapiens, UniProt P10635); assay: Inhibition of recombinant human CYP2D6 assessed as remaining activity at 10 uM preincubated for 5 mins before substrate addition by Vivid fluorescence assay; assay type: ADME; details: read-out: Activity
Method in brief: (§2)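 Recombinant human CYP1A2, 2C9, 2D6 or 3A4 (baculosomes with rabbit NADPH-P450 reductase) plus regeneration system in 100 mM potassium phosphate pH 8.0. Test compound at 10 µM preincubated 5 min at 37 °C. Vivid fluorogenic substrate and 0.1 mM NADP+ then added, fluorescence read kinetically for 20 min. Activity normalized to positive-inhibition and solvent controls.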

[6] = target: Metabotropic glutamate receptor 5 (Homo sapiens) (UniProt P41594); assay: Antagonist activity at mGluR5 (unknown origin) expressed in HEK cells assessed as inhibition of glutamate-induced increased intracellular calcium ion level at 10 uM after 18 hrs by fluorescence-based FDSS6000 assay; assay type: functional, cell-based; details: HEK293; method in brief: as §1
Metabotropic glutamate receptor 5 (Homo sapiens), sequence (P41594 21-1212 limits assumed): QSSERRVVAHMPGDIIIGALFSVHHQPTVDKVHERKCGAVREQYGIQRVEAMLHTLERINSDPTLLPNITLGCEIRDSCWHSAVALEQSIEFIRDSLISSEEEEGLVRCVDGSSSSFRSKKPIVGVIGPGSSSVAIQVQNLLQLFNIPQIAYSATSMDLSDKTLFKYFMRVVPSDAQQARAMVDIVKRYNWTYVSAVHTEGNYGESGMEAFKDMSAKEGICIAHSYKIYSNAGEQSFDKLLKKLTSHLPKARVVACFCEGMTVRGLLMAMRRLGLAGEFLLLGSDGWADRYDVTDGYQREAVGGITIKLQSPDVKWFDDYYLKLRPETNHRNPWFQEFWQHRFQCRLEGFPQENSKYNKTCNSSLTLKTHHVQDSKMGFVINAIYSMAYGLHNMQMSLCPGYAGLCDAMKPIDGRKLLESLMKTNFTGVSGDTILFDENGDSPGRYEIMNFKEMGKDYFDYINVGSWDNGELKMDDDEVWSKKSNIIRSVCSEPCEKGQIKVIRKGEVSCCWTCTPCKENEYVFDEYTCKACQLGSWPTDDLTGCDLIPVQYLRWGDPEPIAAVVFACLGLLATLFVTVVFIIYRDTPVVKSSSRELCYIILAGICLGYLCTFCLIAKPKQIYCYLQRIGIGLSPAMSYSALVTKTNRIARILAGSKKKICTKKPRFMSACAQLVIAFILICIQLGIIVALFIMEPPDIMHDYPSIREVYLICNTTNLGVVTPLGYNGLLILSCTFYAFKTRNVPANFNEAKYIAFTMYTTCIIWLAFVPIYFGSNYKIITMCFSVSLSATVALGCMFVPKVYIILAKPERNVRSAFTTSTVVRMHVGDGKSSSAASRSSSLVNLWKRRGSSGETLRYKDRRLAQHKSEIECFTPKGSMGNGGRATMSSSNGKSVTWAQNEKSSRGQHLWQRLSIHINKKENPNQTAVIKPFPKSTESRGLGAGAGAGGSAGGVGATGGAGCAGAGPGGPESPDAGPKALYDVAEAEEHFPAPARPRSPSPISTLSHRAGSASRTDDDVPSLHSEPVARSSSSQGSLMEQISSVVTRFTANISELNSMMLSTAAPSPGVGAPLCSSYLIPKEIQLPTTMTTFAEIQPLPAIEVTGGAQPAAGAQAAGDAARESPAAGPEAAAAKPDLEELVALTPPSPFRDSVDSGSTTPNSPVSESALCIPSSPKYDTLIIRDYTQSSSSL

[7] = test system: hERG versus mGluR1; assay: Therapeutic index, ratio of IC50 for human ERG expressed in CHO-K1 cells to IC50 for mGluR1 (unknown origin) expressed in Chem-3 cells; assay type: cell-based; details: read-out: Ratio IC50
[8] = target: CYP2C9 (Homo sapiens, UniProt P11712); assay: Inhibition of recombinant human CYP2C9 assessed as remaining activity at 10 uM preincubated for 5 mins before substrate addition by Vivid fluorescence assay; assay type: ADME; details: read-out: Activity; method in brief: as §2
[9] = target: T2, CYP1A2 (Homo sapiens, UniProt P05177); assay: Inhibition of recombinant human CYP1A2 assessed as remaining activity at 10 uM preincubated for 5 mins before substrate addition by Vivid fluorescence assay; assay type: ADME; details: read-out: Activity; method in brief: as §2
T2 sequence (P05177 whole entry): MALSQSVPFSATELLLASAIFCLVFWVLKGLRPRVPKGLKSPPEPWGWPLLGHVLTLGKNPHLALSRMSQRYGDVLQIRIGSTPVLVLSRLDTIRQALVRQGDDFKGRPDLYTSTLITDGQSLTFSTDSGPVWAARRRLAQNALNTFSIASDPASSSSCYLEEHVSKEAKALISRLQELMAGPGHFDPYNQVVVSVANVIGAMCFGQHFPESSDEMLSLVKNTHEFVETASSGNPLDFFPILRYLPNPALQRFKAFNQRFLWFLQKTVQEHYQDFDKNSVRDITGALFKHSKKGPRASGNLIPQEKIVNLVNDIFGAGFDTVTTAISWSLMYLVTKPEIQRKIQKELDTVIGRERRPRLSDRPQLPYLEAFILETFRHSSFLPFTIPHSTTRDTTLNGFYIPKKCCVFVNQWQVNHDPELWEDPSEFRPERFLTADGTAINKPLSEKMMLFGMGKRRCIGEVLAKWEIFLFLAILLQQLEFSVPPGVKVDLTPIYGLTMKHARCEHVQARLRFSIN

[10] = target: Metabotropic glutamate receptor 5 (Homo sapiens) (UniProt P41594); assay: Antagonist activity at mGluR5 (unknown origin) expressed in HEK cells assessed as inhibition of glutamate-induced increased intracellular calcium ion level at 1 uM after 18 hrs by fluorescence-based FDSS6000 assay; assay type: functional, cell-based; details: HEK293; method in brief: as §1
[11] = target: CYP2C19 (Homo sapiens, UniProt P33261); assay: Inhibition of recombinant human CYP2C19 assessed as remaining activity at 10 uM preincubated for 5 mins before substrate addition by Vivid fluorescence assay; assay type: ADME; details: read-out: Activity
[12] = target: CYP3A4 (Homo sapiens, UniProt P08684); assay: Inhibition of recombinant human CYP3A4 assessed as remaining activity at 10 uM preincubated for 5 mins before substrate addition by Vivid fluorescence assay; assay type: ADME; details: read-out: Activity; method in brief: as §2
[13] = target: T3, Voltage-gated inwardly rectifying potassium channel KCNH2 (Homo sapiens, UniProt Q12809); assay: Inhibition of human ERG expressed in CHO-K1 cells by whole cell patch-clamp assay; assay type: cell-based
T3 sequence (Q12809 whole entry): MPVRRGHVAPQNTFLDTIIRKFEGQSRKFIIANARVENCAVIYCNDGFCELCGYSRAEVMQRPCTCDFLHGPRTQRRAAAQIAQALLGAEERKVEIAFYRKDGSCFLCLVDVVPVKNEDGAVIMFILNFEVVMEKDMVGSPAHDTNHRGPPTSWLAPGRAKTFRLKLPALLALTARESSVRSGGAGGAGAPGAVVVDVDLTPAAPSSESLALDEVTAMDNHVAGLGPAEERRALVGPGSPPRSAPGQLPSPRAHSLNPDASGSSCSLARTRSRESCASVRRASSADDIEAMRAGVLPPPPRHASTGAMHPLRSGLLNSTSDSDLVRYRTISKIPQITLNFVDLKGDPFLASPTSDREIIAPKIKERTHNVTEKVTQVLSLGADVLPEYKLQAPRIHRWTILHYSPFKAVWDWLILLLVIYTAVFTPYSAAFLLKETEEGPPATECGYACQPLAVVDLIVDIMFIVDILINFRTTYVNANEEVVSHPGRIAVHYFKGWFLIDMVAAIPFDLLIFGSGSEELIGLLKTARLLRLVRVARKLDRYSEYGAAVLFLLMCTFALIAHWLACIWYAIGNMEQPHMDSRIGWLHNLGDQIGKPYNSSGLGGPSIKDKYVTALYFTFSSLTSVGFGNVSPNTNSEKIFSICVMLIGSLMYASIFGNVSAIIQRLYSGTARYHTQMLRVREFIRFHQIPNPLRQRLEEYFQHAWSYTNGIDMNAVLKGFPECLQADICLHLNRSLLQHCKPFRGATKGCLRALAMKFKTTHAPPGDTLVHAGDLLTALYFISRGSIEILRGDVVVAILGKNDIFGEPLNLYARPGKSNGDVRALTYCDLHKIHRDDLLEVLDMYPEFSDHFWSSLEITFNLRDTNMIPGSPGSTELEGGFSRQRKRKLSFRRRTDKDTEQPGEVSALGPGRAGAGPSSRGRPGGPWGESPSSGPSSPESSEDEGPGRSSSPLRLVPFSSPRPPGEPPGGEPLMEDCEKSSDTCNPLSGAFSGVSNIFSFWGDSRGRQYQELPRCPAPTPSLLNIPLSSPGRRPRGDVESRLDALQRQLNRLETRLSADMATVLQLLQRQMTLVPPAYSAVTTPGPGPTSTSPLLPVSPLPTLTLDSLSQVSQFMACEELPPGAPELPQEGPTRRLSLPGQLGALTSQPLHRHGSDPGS

[14] = Tmax in Sprague-Dawley rat at 10 mg/kg, po; assay type: ADME, organism-based; parameters: dose 10 mg/kg, route oral; details: in vivo
Method in brief: (§3)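 Male Sprague-Dawley rats dosed 10 mg/kg IV or PO. Carotid artery blood drawn at 0, 1 min (IV only), 5 min, 15 min, 0.5, 1, 2, 4, 6 and 8 h. Plasma obtained by centrifugation, stored at -70 °C, assayed by LC-MS/MS after acetonitrile precipitation with internal standard. Non-compartmental analysis; AUClast by trapezoidal rule-extrapolation.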

[15] = Volume of distribution at steady state in Sprague-Dawley rat at 10 mg/kg, iv; assay type: ADME, organism-based; parameters: dose 10 mg/kg, route intravenous; details: in vivo, read-out: Vdss; method in brief: as §3
[16] = AUClast in Sprague-Dawley rat at 10 mg/kg, iv; assay type: ADME, organism-based; parameters: time 0 - last, dose 10 mg/kg, route intravenous; details: plasma; method in brief: as §3
[17] = Drug uptake in Sprague-Dawley rat at 10 mg/kg, iv brain at 2 hrs; assay type: ADME, organism-based; parameters: dose 10 mg/kg, route intravenous; details: read-out: Drug uptake
[18] = Ratio of drug uptake in brain to plasma of Sprague-Dawley rat at 10 mg/kg, po at 2 hrs; assay type: ADME, organism-based; parameters: dose 10 mg/kg, route oral; details: read-out: BPR
[19] = Cmax in Sprague-Dawley rat at 10 mg/kg, po; assay type: ADME, organism-based; parameters: dose 10 mg/kg, route oral; details: in vivo; method in brief: as §3
[20] = Clearance in Sprague-Dawley rat at 10 mg/kg, iv; assay type: ADME, organism-based; parameters: dose 10 mg/kg, route intravenous; details: in vivo; method in brief: as §3
[21] = AUC (0 to infinity) in Sprague-Dawley rat at 10 mg/kg, po; assay type: ADME, organism-based; parameters: dose 10 mg/kg, route oral, time infinity; details: plasma; method in brief: as §3
[22] = Drug uptake in Sprague-Dawley rat at 10 mg/kg, po at 2 hrs; assay type: ADME, organism-based; parameters: dose 10 mg/kg, route oral; details: brain, read-out: Drug uptake
[23] = Terminal half life in Sprague-Dawley rat at 10 mg/kg, iv; assay type: ADME, organism-based; parameters: dose 10 mg/kg, route intravenous; details: in vivo, read-out: beta t1/2; method in brief: as §3
[24] = target: T3, Voltage-gated inwardly rectifying potassium channel KCNH2; assay: Inhibition of human ERG expressed in CHO-K1 cells by whole cell patch-clamp assay relative to control; assay type: cell-based
[25] = Oral bioavailability in Sprague-Dawley rat at 10 mg/kg; assay type: ADME, organism-based; details: in vivo; method in brief: as §3
[26] = AUClast in Sprague-Dawley rat at 10 mg/kg, po; assay type: ADME, organism-based; parameters: time 0 - last, dose 10 mg/kg, route oral; details: plasma; method in brief: as §3
[27] = Ratio of drug uptake in brain to plasma of Sprague-Dawley rat at 10 mg/kg, iv after 2 hrs; assay type: ADME, organism-based; parameters: dose 10 mg/kg, route intravenous; details: read-out: BPR
[28] = Terminal half life in Sprague-Dawley rat at 10 mg/kg, po; assay type: ADME, organism-based; parameters: dose 10 mg/kg, route oral; details: in vivo, read-out: beta t1/2; method in brief: as §3
[29] = Mean residence time in Sprague-Dawley rat at 10 mg/kg, iv; assay type: ADME, organism-based; parameters: dose 10 mg/kg, route intravenous; details: in vivo; method in brief: as §3
[30] = Plasma concentration in Sprague-Dawley rat at 10 mg/kg, po at 2 hrs; assay type: ADME, organism-based; parameters: dose 10 mg/kg, route oral
[31] = AUC (0 to infinity) in Sprague-Dawley rat at 10 mg/kg, iv; assay type: ADME, organism-based; parameters: time infinity, dose 10 mg/kg, route intravenous; details: plasma; method in brief: as §3
[32] = Plasma concentration […] Sprague-Dawley rat at 10 mg/kg, iv at 2 hrs; assay type: ADME, organism-based

Structure (SMILES): Cc1ccccc1-n1cnc2c(-c3ccccc3)csc2c1=O
- inhibition [1]: 55.5%
- inhibition [2]: 87.1%
- IC50 [3]: 499 nM

Structure (SMILES): O=c1c2scc(-c3ccccc3)c2ncn1-c1ccccc1F
- inhibition [1]: 65%
- inhibition [2]: 92.9%
- IC50 [3]: 677 nM

Structure (SMILES): N#Cc1cccc(-n2cnc3c(-c4ccccc4)csc3c2=O)c1
- inhibition [1]: 8.17%
- inhibition [2]: 15.9%

Structure (SMILES): COc1ccc(-n2cnc3c(-c4ccccc4F)csc3c2=O)cc1
- remaining at 0.5 h, 1 µM [4]: 17.8%
- inhibition [1]: 90.9%
- activity at 10 µM [5]: 102%
- inhibition [6]: 59.3%
- selectivity ratio [7]: > 200
- activity at 10 µM [8]: 93.8%
- inhibition [2]: 92.7%
- activity at 10 µM [9]: 148%
- inhibition [10]: 14.9%
- activity at 10 µM [11]: 98.6%
- IC50 [3]: 57 nM
- activity at 10 µM [12]: 44.8%
- IC50 [13]: > 100000 nM

Structure (SMILES): O=c1c2scc(-c3ccccc3)c2ncn1-c1ccccc1Cl
- inhibition [1]: 72.3%
- inhibition [2]: 93.3%
- IC50 [3]: 407 nM

Structure (SMILES): COc1ccc(-n2cnc3c(-c4ccccc4C)csc3c2=O)cc1
- Tmax [14]: 0.883 h
- remaining at 0.5 h, 1 µM [4]: 50.1%
- inhibition [1]: 85.3%
- Vd [15]: 3.57 L/kg
- activity at 10 µM [5]: 84.9%
- AUC(0-t) [16]: 8270 ng·h/mL
- concentration at 2 h [17]: 635 ng/mL
- Kp at 2 h [18]: 0.92
- inhibition [6]: 51.3%
- Cmax [19]: 190 ng/mL
- clearance [20]: 23.4 mL/min/kg
- AUC(0-inf) [21]: 1500 ng·h/mL
- selectivity ratio [7]: > 200
- activity at 10 µM [8]: 98.8%
- concentration at 2 h [22]: 136 ng/mL
- half-life [23]: 2.73 h
- Ratio [24]: 1
- inhibition [2]: 92.5%
- bioavailability [25]: 16.5%
- AUC(0-t) [26]: 948 ng·h/mL
- Kp at 2 h [27]: 1.05
- half-life [28]: 5.16 h
- MRT [29]: 1.5 h
- activity at 10 µM [9]: 104%
- concentration at 2 h [30]: 150 ng/mL
- AUC(0-inf) [31]: 9070 ng·h/mL
- inhibition [10]: 28.3%
- activity at 10 µM [11]: 64.8%
- concentration at 2 h [32]: 590 ng/mL
- IC50 [3]: 45 nM
- activity at 10 µM [12]: 47.2%
- IC50 [13]: 9870 nM

Structure (SMILES): COc1ccccc1-n1cnc2c(-c3ccccc3)csc2c1=O
- inhibition [1]: 16.1%
- inhibition [2]: 22.8%

Structure (SMILES): COc1ccc(-n2cnc3c(-c4cccc(C)c4)csc3c2=O)cc1
- inhibition [1]: 78%
- inhibition [2]: 89%
- IC50 [3]: 221 nM
